For one compound, Control and activity results are on record in ChEMBL document CHEMBL1123129, “Hypolipidemic activity of indan-1,3-dione derivatives in rodents” (J Med Chem, 1985).

Each structure is given as a SMILES string.

In data set [1] the test system is Rattus norvegicus. Kind of data set: Compound was evaluated for the hypolipidemic activity at 20 mg/kg per day orally for 14 days on phospholipids content in rat LDL. Format: functional. Particulars: route oral. In a few lines: (§1)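 Male Sprague–Dawley rats (~300 g) were dosed orally each day. Blood was drawn from the abdominal vein. Lipoprotein fractions (chylomicron, VLDL, LDL, HDL) were separated by the Hatch–Lees and Havel methods. Each fraction was assayed for cholesterol, triglyceride (enzymatic kit), neutral lipids, phospholipids and Lowry protein. Values are % of 1% CMC vehicle control, N = 6.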

In data set [2] the target is T1, Sterol O-acyltransferase 1 (Mus musculus) (UniProt Q61263).
T1 sequence (whole entry): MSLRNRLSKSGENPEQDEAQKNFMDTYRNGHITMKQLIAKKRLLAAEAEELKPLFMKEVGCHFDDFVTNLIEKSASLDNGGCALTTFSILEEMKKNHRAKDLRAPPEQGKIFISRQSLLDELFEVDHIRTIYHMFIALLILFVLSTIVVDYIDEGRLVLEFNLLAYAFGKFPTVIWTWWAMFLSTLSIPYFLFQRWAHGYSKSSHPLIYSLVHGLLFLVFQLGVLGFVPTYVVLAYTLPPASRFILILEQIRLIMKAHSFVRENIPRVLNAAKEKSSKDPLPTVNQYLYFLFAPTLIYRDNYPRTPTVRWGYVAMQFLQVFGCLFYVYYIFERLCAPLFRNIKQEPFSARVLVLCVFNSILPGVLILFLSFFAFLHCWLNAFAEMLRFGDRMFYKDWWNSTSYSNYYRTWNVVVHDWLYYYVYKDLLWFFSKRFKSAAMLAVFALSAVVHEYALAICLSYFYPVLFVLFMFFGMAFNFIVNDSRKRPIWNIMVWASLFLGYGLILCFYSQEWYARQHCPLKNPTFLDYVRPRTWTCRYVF
As to the kind of experiment: In Vivo effect for the hypolipidemic activity on Acyl-COA cholesterol acyltransferase in CF1 mice after 16 days of oral administration at a dose of 10 mg/kg. Format: functional, organism-based. On the set-up: dose 10 mg/kg. In a few lines: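 CF1 male mice are dosed orally at 10–60 mg/kg per day for 16 days, with 1% CMC as the control vehicle. Liver is homogenized at 10% in 0.25 M sucrose + 0.001 M EDTA, pH 7.2. Enzymes are assayed by literature methods, with Lowry protein. Activity is given as % of control (X ± SD, N = 6), with p from Student's t test.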

A further data set is filed under the species Mus musculus. Kind of data set: In Vitro evaluation for the CF1 liver enzyme activity on Hepatic lipoprotein lipase at concentration 200 uM. Format: functional. In a few lines: (§2)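 Mouse liver enzymes assayed in vitro on 10% homogenates of CF1 male mouse liver, with test drug added at 50–200 μM. Each enzyme follows a published procedure. Protein is measured by Lowry. Activity is given as % of untreated control (X ± SD, N = 6).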

Data set [3] deals with Cholesterol 7-alpha-hydroxylase (Cytochrome P450 7A1) (Mus musculus, UniProt Q64505). Kind of data set: In vitro percent Cholesterol 7-alpha-hydroxylase activity in mouse CF1 liver microsomes at 50 uM. Also on record: species or system Microsome. Conditions: read-out: Control. In a few lines:
as §2
Background: Microsomes from liver hold many membrane-bound enzymes, among them those of drug oxidation.

Data set [4] has as its system Rattus norvegicus. Kind of data set: Compound was evaluated for the hypolipidemic activity at 20 mg/kg per day orally for 14 days on phospholipids content in rat small intestine. Format: functional. Conditions: route oral. In a few lines: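 Male Sprague–Dawley rats were dosed orally for 14 days. Liver, small intestine and a 24-h fecal collection were lipid-extracted. Extracts were assayed for cholesterol (modified Liebermann–Burchard), triglyceride (enzymatic kit), neutral lipids, phospholipids and protein. Values are % of 1% CMC vehicle control, mean ± SD, N = 6.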

The target in data set [5] is T2, ATP-citrate synthase (Mus musculus) (UniProt Q91V92).
T2 sequence (whole entry): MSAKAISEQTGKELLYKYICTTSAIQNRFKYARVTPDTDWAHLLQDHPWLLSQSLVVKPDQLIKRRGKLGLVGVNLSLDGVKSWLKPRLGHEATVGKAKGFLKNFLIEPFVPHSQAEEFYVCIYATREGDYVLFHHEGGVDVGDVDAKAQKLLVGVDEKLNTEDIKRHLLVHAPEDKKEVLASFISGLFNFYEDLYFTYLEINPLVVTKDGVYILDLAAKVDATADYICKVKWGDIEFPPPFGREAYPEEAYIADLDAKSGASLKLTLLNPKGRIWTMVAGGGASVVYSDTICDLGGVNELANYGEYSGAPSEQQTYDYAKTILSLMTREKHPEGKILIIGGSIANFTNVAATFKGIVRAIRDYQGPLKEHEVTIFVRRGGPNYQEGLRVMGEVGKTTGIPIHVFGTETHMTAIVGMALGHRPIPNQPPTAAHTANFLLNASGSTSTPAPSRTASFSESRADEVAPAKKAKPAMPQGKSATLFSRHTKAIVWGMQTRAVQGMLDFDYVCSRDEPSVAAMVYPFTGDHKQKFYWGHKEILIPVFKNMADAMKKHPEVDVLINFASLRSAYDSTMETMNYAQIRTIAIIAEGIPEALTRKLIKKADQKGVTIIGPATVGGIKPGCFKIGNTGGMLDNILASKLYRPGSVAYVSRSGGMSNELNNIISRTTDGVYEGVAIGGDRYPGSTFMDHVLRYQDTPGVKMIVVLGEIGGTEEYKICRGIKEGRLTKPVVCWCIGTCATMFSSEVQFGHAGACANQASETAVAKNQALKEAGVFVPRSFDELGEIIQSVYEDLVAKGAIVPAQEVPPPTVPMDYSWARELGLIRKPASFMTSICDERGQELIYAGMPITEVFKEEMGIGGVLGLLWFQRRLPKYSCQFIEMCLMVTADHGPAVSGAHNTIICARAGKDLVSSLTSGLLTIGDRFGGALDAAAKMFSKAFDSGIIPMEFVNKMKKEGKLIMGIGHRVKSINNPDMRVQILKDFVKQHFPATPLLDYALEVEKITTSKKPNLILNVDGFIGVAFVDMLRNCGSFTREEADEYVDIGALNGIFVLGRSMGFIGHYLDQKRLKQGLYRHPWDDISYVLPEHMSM
Kind of data set: In Vitro evaluation for the CF1 liver enzyme activity on ATP-Citrate Lyase exchange at concentration 200 uM. In a few lines:
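Liver was taken from CF1 male mice and made into 10% homogenates, which were incubated with test compound at 50, 100 or 200 µM. Each enzyme was assayed by its literature method, and protein was measured by Lowry. N = 6. Activity is expressed as % of untreated control ± SD.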

Data set [6] has as its system Rattus norvegicus. Kind of data set: Compound was evaluated for the hypolipidemic activity at 20 mg/kg per day orally for 14 days against neutral lipids in rat lipoprotein chylomicron. Particulars: route oral. Format: functional. In a few lines:
as §1

Cholesterol 7-alpha-hydroxylase (Cytochrome P450 7A1), sequence (Q64505 whole entry): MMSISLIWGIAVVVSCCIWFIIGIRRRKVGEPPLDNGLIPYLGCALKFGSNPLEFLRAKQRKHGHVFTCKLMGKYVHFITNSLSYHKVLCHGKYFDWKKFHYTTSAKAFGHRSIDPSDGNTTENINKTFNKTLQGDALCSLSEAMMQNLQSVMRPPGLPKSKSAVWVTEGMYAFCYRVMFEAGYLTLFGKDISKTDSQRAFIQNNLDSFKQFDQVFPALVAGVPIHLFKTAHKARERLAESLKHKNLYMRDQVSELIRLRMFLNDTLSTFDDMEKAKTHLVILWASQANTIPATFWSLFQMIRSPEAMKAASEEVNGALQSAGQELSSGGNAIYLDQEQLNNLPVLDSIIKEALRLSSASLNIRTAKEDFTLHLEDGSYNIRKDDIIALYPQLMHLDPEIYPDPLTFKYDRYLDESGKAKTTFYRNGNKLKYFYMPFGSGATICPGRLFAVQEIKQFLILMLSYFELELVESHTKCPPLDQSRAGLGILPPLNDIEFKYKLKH

For `COc1ccc(C2C(=O)c3ccccc3C2=O)cc1` [ANISINDIONE], the Control turned out to be 204% with Rattus norvegicus [1]; 92% in data set [2]; 93% in the data set listed under Mus musculus; 136% in the data set on Rattus norvegicus [4]; 52% in data set [5]; 99% with Rattus norvegicus [6]. The activity at 50 µM in data set [3] amounted to 106%.
